The text below walks through data of ChEMBL document CHEMBL3244043, “Nucleoside 5'-monophosphate analogues. Synthesis of 5'-sulfamino-5'-deoxynucleosides” (J Med Chem, 1978).

The source made the active and inactive calls. The calls are words filed in the database; no cut-off is given here.

A short description of data set [1]: Stability of the compound in NaOH assessed as cleavage of sulfamino group at 23 degC after 24 hrs. It counts as physicochemical. An outline of the steps:
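Compound exposed to 0.1 M NaOH at 23 °C for 24 h, then examined for any cleavage of the 5'-sulfamino group.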

Data set [2] is described as follows: Drug degradation in HCl assessed as hydrolysis of 5'-sulfamino group to form amino nucleoside at 23 degC after 24 hrs. The note with it: read-out: Drug degradation. It counts as physicochemical. An outline of the steps:
(§1)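 Compound held in 0.1 M HCl at 23 °C for 24 h. Hydrolysis reported as percent cleavage of the 5'-sulfamino group, giving the amino nucleoside, and of the glycosidic bond, giving adenine.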

Data set [3] can be described thus: Drug degradation in HCl assessed as hydrolysis of glycosidic linkage to form adenine at 23 degC after 24 hrs. The note with it: read-out: Drug degradation. The class given is physicochemical. The essentials: as §1
Data set [4] relates to Human alphaherpesvirus 1. As to the kind of experiment: Antiviral activity against Herpes simplex virus type 1 infected in African green monkey CV1 cells assessed as inhibition of viral replication at 10^-4 M. The class given is functional, organism-based. The conditions noted are these: CV-1.
The test system of data set [5] is Enterococcus faecalis. The experiment in a line: Antibacterial activity against Streptococcus faecalis assessed as growth inhibition at 1 x 10^-3 M relative to control. The note with it: read-out: GI. The class given is functional.
Data set [6] deals with Escherichia coli. The experiment in a line: Antibacterial activity against Escherichia coli K-12 assessed as growth inhibition at 1 x 10^-3 M relative to control. It counts as functional. The note with it: read-out: GI.
The subject of data set [7] is Escherichia coli. As to the kind of experiment: Antibacterial activity against Escherichia coli B assessed as growth inhibition at 1 x 10^-3 M relative to control. It counts as functional. The conditions noted are these: read-out: GI.
Data set [8] concerns L1210. The experiment in a line: Cytotoxicity against mouse L1210 cells assessed as growth inhibition at 1 x 10^-3 M. The class given is functional, cell-based.
Data set [9] relates to L1210. The experiment in a line: Cytotoxicity against mouse L1210 cells assessed as cell growth at 1 x 10^-4 M. It counts as functional, cell-based.
For data set [10], the system named is Human alphaherpesvirus 1. The experiment in a line: Antiviral activity against Herpes simplex virus type 1 infected in African green monkey CV1 cells assessed as inhibition of viral replication at 1 x 10^-5 M relative to control. The conditions noted are these: Human alphaherpesvirus 1, CV-1. It counts as functional.
Data set [11] concerns Human alphaherpesvirus 1. As to the kind of experiment: Antiviral activity against Herpes simplex virus type 1 infected in African green monkey CV1 cells assessed as inhibition of viral replication at 1 x 10^-4 M relative to control. It counts as functional. The conditions noted are these: Human alphaherpesvirus 1, CV-1.
Data set [12] is described as follows: Cytotoxicity against African green monkey CV1 cells assessed as effect on cell growth at 1 x 10^-4 M. It counts as cell-based. The note with it: chlorocebus aethiops, cv-1, 100 µM.

`Nc1ncnc2c1ncn2[C@@H]1O[C@H](CNS(=O)(=O)O)[C@@H](O)[C@H]1O`: the Stability entry in [1] was “Stable”. Further, the figures for the degraded at 24 h in data set [2] and in data set [3] were 0.75% and 16%, respectively. The inhibition result in data set [4] is “inactive”. Besides, the inhibition of growth at 1000 µM in data set [5], in data set [6] and in data set [7] was under 10% each time. The “growth inhibition (GI)” value in data set [8] was “inactive”. The outcome in data set [9] was inactive.
For `Cc1cn([C@H]2C[C@H](O)[C@@H](CNS(=O)(=O)O)O2)c(=O)[nH]c1=O`, the Stability result in data set [1] is given as “Stable”. The degraded at 24 h in data set [2] is 2.4%. Moreover, the inhibition at 10 µM in data set [10] came out at 35%. For the same compound, the inhibition at 100 µM in data set [11] was 70%. Moreover, the inhibition of growth at 1000 µM in data set [5], in data set [6] and in data set [7] was under 10% in each case. For the same compound, in data set [8], the “growth inhibition (GI)” value was “inactive”. In data set [9], the result was inactive. The Activity entry in [12] was “Non-toxic”.

In general, inhibition refers to the percentage by which the read-out fell short of the control.
